OX1R antag-1: antagonists of human orexin 1 receptor | CHO/OX1R cells, Fluo-8 calcium fluorescence, orexin A | inhibition, % at 5 µM | AID 434989 | 330,000 tested, 0.43% active | O43613;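 active = inhibition above its plate's threshold, mean inhibition of all tested compounds on the plate plus 3 SD, cut at about 37% in these data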;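 also: 0% = orexin A challenge wells and 100% = SB-334867-A antagonist wells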
CHO parental Ca: signal in parental CHO cells, OX1R antagonist counter-screen; AID 463079; inhibition, % at 5.6 µM; 330,000 tested, 0.63% active; parental CHO-K1, ATP-induced calcium, Fluo-8 fluorescence;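 active = inhibition above that plate's mean sample inhibition plus 3 SD, cut at about 26% in these data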;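 also: 0% = ATP-challenged DMSO wells and 100% = DMSO wells without ATP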
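test system = CHO parental line | reagent = ATP stimulus | measured by = intracellular calcium via Fluo-8 no-wash fluorescent dye | control set = ATP and no-ATP DMSO wells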
OX1R antag-2: blocks the human orexin 1 receptor; O43613; AID 485270; 330,000 tested, 1.8% active; inhibition, % at 6.6 µM; OX1R-expressing cells, FRET antagonist read-out; in the data active = inhibition mostly above about 38%, no sharp cut-off; inactive = mostly below about 40%;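 also: 0% = agonist challenge alone and 100% = reference antagonist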
GPR7 antagonist: human neuropeptides B/W receptor 1 antagonism. 290,000 tested, 1.1% active. GPR7-expressing cells, fluorescence antagonist assay. inhibition, % at 4.4 µM; in the data active = inhibition above about 16%, passing the limit was not always enough;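 also: cells stimulated with the agonist NPW; 0% = agonist with vehicle and 100% = vehicle without agonist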
Target sequence (P48145 whole entry, looked up): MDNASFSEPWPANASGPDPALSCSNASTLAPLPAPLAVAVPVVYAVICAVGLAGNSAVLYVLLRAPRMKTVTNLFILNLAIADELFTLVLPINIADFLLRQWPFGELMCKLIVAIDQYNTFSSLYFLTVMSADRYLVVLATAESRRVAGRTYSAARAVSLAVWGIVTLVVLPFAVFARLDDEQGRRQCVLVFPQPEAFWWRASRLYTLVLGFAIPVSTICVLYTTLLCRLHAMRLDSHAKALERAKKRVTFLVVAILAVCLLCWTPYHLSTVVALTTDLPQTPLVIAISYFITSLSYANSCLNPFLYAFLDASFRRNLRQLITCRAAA
MPTP block: inhibitors of mitochondrial permeability transition pore | isolated mouse mitochondria, Ca2+ swelling absorbance, 30 min | inhibition, % at 10 µM | 360,000 tested, 1.4% active | AID 602449;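 active = inhibition of 50% or more, scaled per plate between neutral and stimulator controls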;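 also: 0% = DMSO wells given calcium and 100% = 1 mM EGTA wells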
Rh123 counter: mitochondrial membrane potential, counter-screen; shares compounds with MPTP block; isolated mitochondria, Rhodamine 123 fluorescence; 5,000 tested, 78% active; inhibition, % at 10 µM; in the data active = inhibition above about 22%;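 also: 0% = DMSO vehicle and 100% = positive control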
MPTP abs DR: dose response confirmation of mitochondrial permeability transition pore inhibitors; shares compounds with MPTP block; isolated mitochondria swelling, absorbance; IC50, µM; 780 tested, 58% active; in the data active = IC50 below about 20 µM
MPTP counter DR: MPTP inhibitor counter-screen activity, dose response | shares compounds with MPTP block | isolated mitochondria counterscreen, fluorescence read-out | IC50, µM | 780 tested, 49% active | AID 651564; in the data active = IC50 below about 80 µM
Active calls of the source: *; . = no result given. Compounds with a hit are over-represented: about 3.8% of the library has one in this group of screens.

SMILES	OX1R antag-1	CHO parental Ca	OX1R antag-2	GPR7 antagonist	MPTP block	Rh123 counter	others
Cc1ccc(-c2csc(NC(=O)/C=C/c3ccco3)c2C(=O)O)cc1	-2.5	-0.8	26.6	6.4	3.0	.
Cc1ccc(Sc2cc(NCCCO)c([N+](=O)[O-])c3nonc23)cc1	11.7	4.8	14.0	-12.9	71.9*	34.2*
CC1Cc2cc(S(=O)(=O)N3CCN(c4ccccc4F)CC3)ccc2N1C(=O)C1CC1 (configuration not stated)	-15.4	-2.5	7.2	-3.6	1.7	.
COc1ccccc1CNC(=O)Cn1ccc2cc(S(=O)(=O)N3CCCC3)ccc21	-8.3	-4.0	6.9	1.1	1.8	.
O=[N+]([O-])c1cccc(OCC(O)CN2CCN(S(=O)(=O)c3cc(Cl)ccc3Cl)CC2)c1 (configuration not stated)	11.3	26.9	8.6	7.5	0.4	.
CCCC(=O)NC(Nc1cccc(C(F)(F)F)c1)C(Cl)(Cl)Cl (configuration not stated)	-9.7	-12.6	11.8	-16.9	6.8	.
CCOC(=O)N1CCC(N(C(=O)Nc2ccc(Cl)c(Cl)c2)C(C)CC)CC1 (configuration not stated)	-1.4	-6.9	-2.5	-6.2	79.6*	94.7*
CSc1ccccc1NC(=O)Nc1ccc(F)c(Cl)c1	7.1	-8.6	16.7	0.2	92.8*	74.5*
CCc1nc2ccc(C(=O)N3CCNC(=O)C3)cn2c1N(C)CCC(C)C	.	.	.	.	-0.5	.
CC(=O)Oc1ccc(CN2C(=O)C(CCc3ccccc3)ON=C2c2cnccn2)cc1 (configuration not stated)	.	.	.	.	0.9	.
COc1ccc(OC(C)C(=O)NC2CCCCCC2)cc1 (configuration not stated)	-11.7	-15.5	4.7	0.5	-0.6	.
CC(C)(C)c1ccc(C(=O)N2CCN(c3nc4ccccc4o3)CC2)cc1	-24.4	-5.7	9.3	-7.1	52.2*	43.9*
Cc1ccc(NC(=O)Nc2cnc3ccccc3c2)cc1	-6.5	1.8	40.0	-1.0	87.1*	71.4*
COc1ccccc1CCNC(=O)Nc1cccc([N+](=O)[O-])c1	2.3	14.3	20.4	-9.0	68.1*	77.1*
NS(=O)(=O)c1ccc(Sc2nc3ccccc3s2)c([N+](=O)[O-])c1	18.7	0.9	15.8	-8.6	59.6*	43.0*
N#C/C(=C\c1cccs1)C(=O)Nc1nccs1	-8.1	-13.3	13.6	-9.9	0.2	.
COc1ccc(C2N(c3cc(Cl)ccc3OC)C(=O)C3CCCN32)cc1OC (configuration not stated)	-21.5	-12.5	11.9	9.7	-1.7	.
O=C(NCc1cccnc1)c1ccc(-c2ccc(Cl)cc2)o1	-21.3	-16.0	16.2	9.3	1.8	.
Cc1ccc(NC(=O)Nc2cnccn2)cc1Cl	-9.4	-5.7	12.9	-8.4	62.8*	64.5*
O=C(NCCc1ccc(Cl)cc1)Nc1ccc(F)cc1	-34.2	2.1	16.2	-4.1	0.9	.
Cc1nnc(SCC(=O)N(C2CCCCC2)C2CCS(=O)(=O)C2)n1N (configuration not stated)	-2.2	1.5	10.6	.	0.5	.
CC(C)CC(NC(=O)c1ccccc1)C(=O)OCC(=O)Nc1ccc(S(N)(=O)=O)cc1 (configuration not stated)	-7.6	-5.3	8.0	3.8	1.5	.
CNC(=O)c1cc(Oc2ccc(NC(=O)Nc3ccc(Cl)c(C(F)(F)F)c3)cc2)ccn1	39.0	19.1	47.2*	.	56.6*	46.1*
COc1ccc(CCn2c(S)nc3ccccc3c2=O)cc1	-27.4	-6.8	4.0	10.2	3.6	.
COc1cc(C(=O)NCCC(=O)N2CCC3(CC2)NCCc2[nH]cnc23)cc(OC)c1OC	-11.6	-1.7	5.6	-5.2	-1.9	.
COc1ccccc1C=NN=C(NN=Cc1ccccc1OC)NN=Cc1ccccc1OC	.	.	.	.	94.4*	97.3*
O=C(NCc1ccccn1)Nc1ccccc1C(F)(F)F	-4.8	-5.4	16.7	-9.2	4.7	.

Compound activity: PubChem BioAssay, several laboratories
